Results from ChEMBL document CHEMBL1139225, “Metabolism-based identification of a potent thrombin receptor antagonist” (J Med Chem, 2007).
≈ marks a conversion by molar mass, not a printed value. One block for each compound: values may come before it. Calls of active or inactive are those of the source. No cut-off for these calls is given here.

How the values were obtained:
[1] = Solubility of the compound; type: physicochemical
[2] = molecular target: T1, Proteinase-activated receptor 1 (Homo sapiens, UniProt P25116); test: Displacement of [3H]haTRAP from PAR1 in human platelet membrane; type: cell membranes
T1 sequence (P25116 whole entry): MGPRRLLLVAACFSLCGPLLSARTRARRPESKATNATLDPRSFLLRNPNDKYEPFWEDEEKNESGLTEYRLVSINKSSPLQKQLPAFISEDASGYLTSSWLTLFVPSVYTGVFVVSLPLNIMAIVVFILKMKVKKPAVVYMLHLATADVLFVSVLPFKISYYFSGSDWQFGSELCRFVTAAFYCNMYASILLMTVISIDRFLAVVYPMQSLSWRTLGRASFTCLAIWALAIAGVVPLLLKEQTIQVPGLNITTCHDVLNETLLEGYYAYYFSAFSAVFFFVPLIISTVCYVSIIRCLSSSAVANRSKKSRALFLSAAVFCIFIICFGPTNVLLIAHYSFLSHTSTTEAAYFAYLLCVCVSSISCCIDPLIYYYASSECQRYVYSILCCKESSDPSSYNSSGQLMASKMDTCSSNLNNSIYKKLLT

[3] = AUC (0-6h) in rat at 10 mg/kg, po; type: ADME, organism-based; design: time < 6 hr, dose 10 mg/kg, route oral; conditions: plasma
Procedure, shortened: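 Rat oral pharmacokinetics at 10 mg/kg dosed in 20% HPβCD. Plasma exposure was reported as AUC(0-6).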

[4] = Cmax in Sprague-Dawley rat at 300 mg/kg, po after 10 days; type: ADME, organism-based; design: dose 300 mg/kg, route oral; conditions: in vivo
Procedure, shortened: (§1)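 Fed male Sprague Dawley rats, four per group, given the compound orally once daily for 10 consecutive days in 0.4% methylcellulose (100 and 300 mg/kg groups). On day 1 and day 10, plasma concentrations of parent and hydroxylated metabolites were measured at 1, 2, 4, 8, 12 and 24 h, giving AUC(0-24 h) and Cmax.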

[5] = AUC (0-6h) in rat after oral administration; type: ADME, organism-based; design: time < 6 hr, route oral; conditions: plasma
[6] = Plasma concentration in cynomolgus monkey at 24 hrs; type: ADME, organism-based, Macaca fascicularis
Procedure, shortened: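 Cynomolgus monkeys were given an oral dose of 3 mg/kg in 0.4% methylcellulose. Plasma was sampled at 6 and 24 h and analysed by LC-MS/MS.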

[7] = AUC (0-24h) in Sprague-Dawley rat at 300 mg/kg, po after 1 day; type: ADME, organism-based; design: time < 24 hr, dose 300 mg/kg, route oral; conditions: plasma; procedure, shortened: as §1
[8] = AUC (0-24h) in Sprague-Dawley rat at 300 mg/kg, po after 10 days; type: ADME, organism-based; design: time < 24 hr, dose 300 mg/kg, route oral; conditions: plasma; procedure, shortened: as §1
[9] = Cmax in Sprague-Dawley rat at 300 mg/kg, po after 1 day; type: ADME, organism-based; design: dose 300 mg/kg, route oral; conditions: in vivo; procedure, shortened: as §1
[10] = Inhibition of thrombin-mediated activation of calcium transients in human CASMC; type: functional
Procedure, shortened: (§2)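 Human coronary artery smooth muscle cells were loaded with the fluorescent calcium dye Fluo-3, and intracellular calcium was read on a fluorometric imaging plate reader. Thrombin served as the agonist in the inhibition format. For the agonist check, cells were treated with the compound alone.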

[11] = Bioavailability in cynomolgus monkey; type: ADME, organism-based, Macaca fascicularis; conditions: in vivo
Homo sapiens = species on record: Homo sapiens; test: Effect on elevation of calcium level in human CASMC; type: functional; procedure, shortened: as §2
Platelet [12] = test: Inhibition of haTRAP-induced platelet aggregation in cynomolgus monkey at 3 mg/kg; type: functional, organism-based; design: dose 3 mg/kg; conditions: Macaca fascicularis
Procedure, shortened: (§3)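 Ex-vivo assay in cynomolgus monkeys. The compound was given orally as a single dose (1 mg/kg or 3 mg/kg in 20% HPβCD). Platelet aggregation induced by haTRAP was then measured in samples taken after dosing, at time points up to 24 h.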

Platelet [13] = test: Inhibition of ADP-induced human platelet aggregation; type: functional, cell-based
Procedure, shortened: (§4)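 Washed platelets from healthy human donors who had been aspirin-free for 7 days were preincubated with the compound for 1 h. Aggregation was then triggered by 0.3 µM haTRAP, or by ADP for the specificity test. IC50 was derived for the haTRAP response.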

[14] = Inhibition of haTRAP-induced platelet aggregation in cynomolgus monkey at 1 mg/kg after 24 hr; type: functional; conditions: Macaca fascicularis; procedure, shortened: as §3
Cytochrome P450 3A4 = Cytochrome P450 3A4 (Homo sapiens, UniProt P08684); test: Inhibition of cytochrome P450 3A4 in human liver microsomes up to 10 uM; type: ADME, Microsome
Sequence of Cytochrome P450 3A4 (P08684 whole entry): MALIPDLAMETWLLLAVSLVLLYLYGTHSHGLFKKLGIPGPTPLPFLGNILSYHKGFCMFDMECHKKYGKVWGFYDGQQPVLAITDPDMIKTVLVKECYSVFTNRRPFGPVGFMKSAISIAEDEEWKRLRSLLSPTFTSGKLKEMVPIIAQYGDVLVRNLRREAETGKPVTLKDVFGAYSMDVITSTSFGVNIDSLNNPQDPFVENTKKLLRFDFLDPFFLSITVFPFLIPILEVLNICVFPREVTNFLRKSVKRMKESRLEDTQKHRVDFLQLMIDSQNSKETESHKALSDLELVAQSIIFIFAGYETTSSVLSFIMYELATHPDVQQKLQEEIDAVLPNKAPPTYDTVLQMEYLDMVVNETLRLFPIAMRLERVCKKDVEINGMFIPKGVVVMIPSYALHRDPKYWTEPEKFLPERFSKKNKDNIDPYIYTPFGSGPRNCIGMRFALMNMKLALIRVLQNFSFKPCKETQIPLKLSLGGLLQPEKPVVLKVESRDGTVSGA
Procedure, shortened: (§5)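 Human liver microsomes. The compound was tested at concentrations up to 10 µM for inhibition of CYP2D6, 3A4, 2C9 and 2C19.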

Cytochrome P450 2C9 = Cytochrome P450 2C9 (Homo sapiens, UniProt P11712); test: Inhibition of cytochrome P450 2C9 in human liver microsomes up to 10 uM; type: ADME, Microsome; procedure, shortened: as §5
Sequence of Cytochrome P450 2C9 (P11712 whole entry): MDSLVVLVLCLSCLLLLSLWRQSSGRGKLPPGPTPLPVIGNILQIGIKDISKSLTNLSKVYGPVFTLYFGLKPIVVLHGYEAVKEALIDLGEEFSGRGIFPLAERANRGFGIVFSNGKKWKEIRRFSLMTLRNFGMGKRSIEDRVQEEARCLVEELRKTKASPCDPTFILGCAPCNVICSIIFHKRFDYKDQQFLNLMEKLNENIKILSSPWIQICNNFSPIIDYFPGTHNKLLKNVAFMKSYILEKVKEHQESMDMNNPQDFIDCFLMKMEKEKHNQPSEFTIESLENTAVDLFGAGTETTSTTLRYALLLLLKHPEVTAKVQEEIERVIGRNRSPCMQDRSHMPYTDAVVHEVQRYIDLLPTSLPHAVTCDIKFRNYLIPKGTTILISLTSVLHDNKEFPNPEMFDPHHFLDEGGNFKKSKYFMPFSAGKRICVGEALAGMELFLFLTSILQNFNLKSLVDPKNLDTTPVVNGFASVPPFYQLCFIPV

[15] = Inhibition of thrombin-stimulated [3H]thymidine incorporation in human CASMC; type: functional
Procedure, shortened: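 Human coronary artery smooth muscle cells were stimulated with thrombin. [3H]thymidine incorporation was measured, and an apparent Ki was derived.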

Cytochrome P450 2C19 = Cytochrome P450 2C19 (Homo sapiens, UniProt P33261); test: Inhibition of cytochrome P450 2C19 in human liver microsomes up to 10 uM; type: ADME, Microsome; procedure, shortened: as §5
Sequence of Cytochrome P450 2C19 (P33261 whole entry): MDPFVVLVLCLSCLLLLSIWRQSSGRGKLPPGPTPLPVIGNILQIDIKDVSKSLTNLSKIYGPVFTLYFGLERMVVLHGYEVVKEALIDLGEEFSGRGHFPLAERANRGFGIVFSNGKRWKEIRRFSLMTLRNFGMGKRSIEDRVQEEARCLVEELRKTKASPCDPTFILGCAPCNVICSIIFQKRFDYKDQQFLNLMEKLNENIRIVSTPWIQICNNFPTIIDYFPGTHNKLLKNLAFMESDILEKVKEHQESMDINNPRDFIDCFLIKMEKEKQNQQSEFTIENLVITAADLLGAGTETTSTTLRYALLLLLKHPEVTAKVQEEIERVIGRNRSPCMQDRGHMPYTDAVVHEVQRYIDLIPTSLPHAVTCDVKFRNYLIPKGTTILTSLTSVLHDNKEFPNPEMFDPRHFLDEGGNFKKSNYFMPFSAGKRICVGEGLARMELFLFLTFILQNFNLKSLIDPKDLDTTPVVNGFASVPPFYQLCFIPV

[16] = Oral absorption in cynomolgus monkey; type: ADME, organism-based, Macaca fascicularis; conditions: in vivo
[17] = AUC (0-24h) in cynomolgus monkey at 1 mg/kg, po; type: ADME, organism-based, Macaca fascicularis; design: time < 24 hr, dose 1 mg/kg, route oral; conditions: plasma
Procedure, shortened: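 Cynomolgus monkeys received a single oral dose of 1 mg/kg in 20% HPβCD. Blood levels were followed at various time points afterwards.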

[18] = Inhibition of haTRAP-induced human platelet aggregation; type: functional, cell-based; procedure, shortened: as §4
Cytochrome P450 2D6 = Cytochrome P450 2D6 (Homo sapiens, UniProt P10635); test: Inhibition of cytochrome P450 2D6 in human liver microsomes up to 10 uM; type: ADME, Microsome; procedure, shortened: as §5
Sequence of Cytochrome P450 2D6 (P10635 whole entry): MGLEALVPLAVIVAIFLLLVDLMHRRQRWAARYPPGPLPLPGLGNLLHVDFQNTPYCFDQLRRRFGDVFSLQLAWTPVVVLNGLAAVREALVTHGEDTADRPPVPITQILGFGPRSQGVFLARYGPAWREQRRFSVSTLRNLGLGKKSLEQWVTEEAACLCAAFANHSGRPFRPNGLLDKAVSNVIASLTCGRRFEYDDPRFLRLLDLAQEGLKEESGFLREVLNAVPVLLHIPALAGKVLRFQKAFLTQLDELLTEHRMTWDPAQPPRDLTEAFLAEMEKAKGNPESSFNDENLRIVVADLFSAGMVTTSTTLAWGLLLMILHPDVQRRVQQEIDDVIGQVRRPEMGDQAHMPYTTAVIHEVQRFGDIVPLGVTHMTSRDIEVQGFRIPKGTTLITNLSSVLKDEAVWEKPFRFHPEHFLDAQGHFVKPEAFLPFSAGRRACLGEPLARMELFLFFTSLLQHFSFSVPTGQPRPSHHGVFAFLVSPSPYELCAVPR

Platelet [19] = test: Inhibition of haTRAP-induced platelet aggregation in cynomolgus monkey at 1 mg/kg after 6 hrs; type: functional, organism-based; design: dose 1 mg/kg; conditions: Macaca fascicularis; procedure, shortened: as §3

- IC50 [2]: 28 nM
Compound: C[C@H]1OC(=O)[C@@H]2C[C@@H]3CC(F)(F)CC[C@H]3[C@H](/C=C/c3ccc(-c4ccccc4F)cn3)[C@H]12

- Ki [10]: 85 nM
- bioavailability [11]: 89%
- Cmax [4]: 25000 ng/mL
- AUC(0-t) at 6 h [5]: 6130 ng·h/mL
- Activity (Cytochrome P450 3A4): Not Active
- IC50 [2]: 17 nM
- Ki [2]: 11 nM
- Activity (Cytochrome P450 2C9): Not Active
- Ki [15]: 22 nM
- AUC(0-t) at 24 h [7]: 93000 ng·h/mL
- Activity (Cytochrome P450 2C19): Not Active
- Fa [16]: 92%
- AUC(0-t) at 24 h [17]: 3060 ng·h/mL
- AUC at 24 h [8]: 41000 ng·h/mL
- IC50 [18]: 60 nM
- Activity (Cytochrome P450 2D6): Not Active
- Cmax [9]: 58000 ng/mL
Compound: C[C@H]1OC(=O)[C@@H]2C[C@@H]3C[C@H](O)CC[C@H]3[C@H](/C=C/c3ccc(-c4cccc(C(F)(F)F)c4)cn3)[C@H]12
- Activity (Homo sapiens): inactive
- Activity (Platelet [12]): Active
- Activity (Platelet [13]): inactive
- inhibition in vivo at 1 mg/kg [14]: 60%
- Activity (Platelet [19]): Active

- IC50 [2]: 70 nM
Compound: Cc1ccccc1-c1ccc(/C=C/[C@H]2[C@@H]3CC[C@@H](O)C[C@H]3C[C@H]3C(=O)O[C@H](C)[C@@H]23)nc1

- IC50 [2]: 829 nM
Compound: C[C@H]1OC(=O)[C@@H]2C[C@@H]3C[C@H](O)CC[C@H]3[C@H](/C=C/c3ccc(-c4ccc(F)cc4)cn3)[C@H]12

- IC50 [2]: 72 nM
Compound: C[C@H]1OC(=O)[C@@H]2C[C@@H]3C[C@H](O)CC[C@H]3[C@H](/C=C/c3ccc(-c4ccccc4F)cn3)[C@H]12

- Cmax [4]: 47000 ng/mL
- AUC(0-t) at 6 h [5]: 3150 ng·h/mL
- IC50 [2]: 23 nM
- AUC(0-t) at 24 h [7]: 18000 ng·h/mL
- AUC(0-t) at 24 h [17]: 73 ng·h/mL
- AUC at 24 h [8]: 81000 ng·h/mL
- Cmax [9]: 11000 ng/mL
Compound: C[C@H]1OC(=O)[C@@H]2C[C@@H]3C[C@@H](O)CC[C@H]3[C@H](/C=C/c3ccc(-c4cccc(C(F)(F)F)c4)cn3)[C@H]12
- Activity (Platelet [19]): Active

Further lines, the compound ahead of its results:

Compound: C[C@H]1OC(=O)[C@@H]2C[C@@H]3CC(F)(F)CC[C@H]3[C@H](/C=C/c3ccc(-c4cccc(C(F)(F)F)c4)cn3)[C@H]12
- solubility [1]: 5 µM (≈ 2.46 µg/mL)
- IC50 [2]: 37 nM
- AUC(0-t) at 6 h [3]: 1200 ng·h/mL

Compound: C[C@H]1OC(=O)[C@@H]2C[C@H]3[C@@H](CCC[C@@H]3O)[C@H](/C=C/c3ccc(-c4cccc(C(F)(F)F)c4)cn3)[C@H]12
- Cmax [4]: 79000 ng/mL
- AUC(0-t) at 6 h [5]: 5760 ng·h/mL
- IC50 [2]: 41 nM
- concentration at 24 h [6]: 160 ng/mL
- AUC(0-t) at 24 h [7]: 49000 ng·h/mL
- AUC at 24 h [8]: 150000 ng·h/mL
- Cmax [9]: 29000 ng/mL

Compound: C[C@H]1OC(=O)[C@@H]2C[C@@H]3CC[C@@H](O)C[C@H]3[C@H](/C=C/c3ccc(-c4cccc(C(F)(F)F)c4)cn3)[C@H]12
- IC50 [2]: 481 nM

Compound: C[C@H]1OC(=O)[C@@H]2C[C@@H]3CC(F)(F)CC[C@H]3[C@H](/C=C/c3ccc(-c4cccc(Cl)c4)cn3)[C@H]12
- solubility [1]: 5 µM (≈ 2.29 µg/mL)
- IC50 [2]: 12 nM
- AUC(0-t) at 6 h [3]: 1200 ng·h/mL

Compound: C[C@H]1OC(=O)[C@@H]2C[C@@H]3CC(F)(F)CC[C@H]3[C@H](/C=C/c3ccc(-c4cccc(F)c4)cn3)[C@H]12
- IC50 [2]: 15 nM

Compound: C[C@H]1OC(=O)[C@@H]2C[C@@H]3CC(F)(F)CC[C@H]3[C@H](/C=C/c3ccc(-c4ccccc4Cl)cn3)[C@H]12
- IC50 [2]: 11 nM
